Each structure is given as a SMILES string. Activity calls are given as the source filed them. The calls are words filed in the database; no cut-off is given here.

Experiment [1] concerns Human immunodeficiency virus 1. As to the kind of experiment: Selectivity ratio of Kd for excision of zidovudine-monophosphate from chain terminated DNA/DNA template/primer duplex in HIV1 LAI reverse transcriptase M41L/L210W/T215Y/K65R/G333D mutant to Kd for excision of zidovudine-monophosphate from chain terminated DNA/DNA template/primer duplex in wild type HIV1 LAI reverse transcriptase by gel shift mobility assay. A general note: A gel shift assay detects complexes by their altered migration in electrophoresis.

The test system of experiment [2] is Human immunodeficiency virus 1. As to the kind of experiment: Selectivity ratio of Kd for excision of zidovudine-monophosphate terminated DNA/DNA template/primer duplex chain in HIV1 LAI reverse transcriptase M184V mutant to Kd for excision of zidovudine-monophosphate terminated DNA/DNA template/primer duplex chain in wild type HIV1 LAI reverse transcriptase by gel shift mobility assay.

Experiment [3] relates to Human immunodeficiency virus 1. The experiment can be described thus: Selectivity ratio of Kd for excision of zidovudine-monophosphate from chain terminated DNA/DNA template/primer duplex in 200 nM HIV1 LAI reverse transcriptase M41L/L210W/T215Y mutant to Kd for excision of zidovudine-monophosphate from chain terminated DNA/DNA template/primer duplex in 200 nM HIV1 LAI reverse transcriptase M184V mutant by gel shift mobility assay.

Experiment [4] relates to Human immunodeficiency virus 1. As to the kind of experiment: Selectivity ratio of Kd for excision of zidovudine-monophosphate from chain terminated DNA/DNA template/primer duplex in 200 nM HIV1 LAI reverse transcriptase M41L/L210W/T215Y mutant to Kd for excision of zidovudine-monophosphate from chain terminated DNA/DNA template/primer duplex in 200 nM wild type HIV1 LAI reverse transcriptase by gel shift mobility assay.

Experiment [5] has as its system Human immunodeficiency virus type 1 reverse transcriptase (Human immunodeficiency virus 1), Q72547 [M41L,L210W,T215Y]. The experiment can be described thus: Binding affinity to 200 nM HIV1 LAI reverse transcriptase M41L/L210W/T215Y mutant assessed as ATP-mediated excision of zidovudine-monophosphate from chain terminated DNA/DNA template/primer duplex at 100 uM. The method, boiled down: (§1)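 Primer P20 (5′-³²P) on DNA template T57 was chain-terminated with WT RT and 100 μM AZT-TP (30 min, 37°C), gel-purified and reannealed. 200 nM active-site RT with 20 nM terminated T/P in 50 mM Tris-HCl pH 8.0, 50 mM KCl. Started with 3.0 mM ATP, 10 mM MgCl₂, 1 μM TTP and 5 μM ddCTP. Timed aliquots were run on 7 M urea-16% PAGE and phosphorimaged.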

For experiment [6], the target named is Human immunodeficiency virus type 1 reverse transcriptase (Human immunodeficiency virus 1, UniProt Q72547). As to the kind of experiment: Binding affinity to wild type HIV1 LAI reverse transcriptase assessed as ATP-mediated excision of zidovudine-monophosphate terminated DNA/DNA template/primer duplex chain at 100 uM by gel shift mobility assay. In outline:
(§2)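 Native 4% PAGE in Tris-acetate pH 8.0 with 1 mM EDTA, 30 min at 100 V, room temperature. The shifted band was taken as a 1:1 RT-T/P complex to give Kd. Mean ± SD of three experiments.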

Experiment [7] has as its target Human immunodeficiency virus type 1 reverse transcriptase (Human immunodeficiency virus 1) (UniProt Q72547). As to the kind of experiment: Binding affinity to 200 nM wild type HIV1 LAI reverse transcriptase assessed as ATP-mediated excision of zidovudine-monophosphate from chain terminated DNA/DNA template/primer duplex at 100 uM. The method, boiled down:
as §1

Experiment [8] has as its system Human immunodeficiency virus 1. As to the kind of experiment: Binding affinity to 200 nM HIV1 LAI reverse transcriptase M41L/L210W/T215Y/M184V/G333D mutant assessed as ATP-mediated excision of zidovudine-monophosphate from chain terminated DNA/DNA template/primer duplex at 100 uM. In outline:
as §1

Experiment [9] relates to Human immunodeficiency virus type 1 reverse transcriptase (Human immunodeficiency virus 1), Q72547 [M41L,L210W,T215Y]. The experiment can be described thus: Binding affinity to HIV1 LAI reverse transcriptase M41L/L210W/T215Y mutant assessed as ATP-mediated excision of zidovudine-monophosphate from chain terminated RNA/DNA template/primer duplex. The method, boiled down: (§3)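 The AZT-MP-terminated ³²P-P20 primer was annealed to a 35-nt RNA template (T35). 200 nM active-site RT with 20 nM T/P in 50 mM Tris-HCl pH 8.0, 50 mM KCl. Started with 3.0 mM ATP and 10 mM MgCl₂. Timed aliquots were quenched and separated on denaturing urea-PAGE, then phosphorimaged.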

Experiment [10] concerns Human immunodeficiency virus 1. The experiment can be described thus: Selectivity ratio of Kd for excision of zidovudine-monophosphate terminated DNA/DNA template/primer duplex chain in HIV1 LAI reverse transcriptase M41L/L210W/T215Y/M184V mutant to Kd for excision of zidovudine-monophosphate terminated DNA/DNA template/primer duplex chain in wild type HIV1 LAI reverse transcriptase by gel shift mobility assay.

Experiment [11] deals with Human immunodeficiency virus 1. The experiment can be described thus: Selectivity ratio of Kd for excision of zidovudine-monophosphate terminated DNA/DNA template/primer duplex chain in HIV1 LAI reverse transcriptase M41L/L210W/T215Y/M184V/G333D mutant to Kd for excision of zidovudine-monophosphate terminated DNA/DNA template/primer duplex chain in wild type HIV1 LAI reverse transcriptase by gel shift mobility assay.

For experiment [12], the target named is Human immunodeficiency virus type 1 reverse transcriptase (Human immunodeficiency virus 1, UniProt Q72547, L210W/M184V/M41L/T215Y). As to the kind of experiment: Binding affinity to HIV1 LAI reverse transcriptase M41L/L210W/T215Y/M184V mutant assessed as ATP-mediated excision of zidovudine-monophosphate terminated DNA/DNA template/primer duplex chain at 100 uM by gel shift mobility assay. The method, boiled down:
as §2

Experiment [13] relates to Human immunodeficiency virus 1. As to the kind of experiment: Selectivity ratio of Kd for excision of zidovudine-monophosphate terminated DNA/DNA template/primer duplex chain in HIV1 LAI reverse transcriptase M41L/L210W/T215Y mutant to Kd for excision of zidovudine-monophosphate terminated DNA/DNA template/primer duplex chain in wild type HIV1 LAI reverse transcriptase by gel shift mobility assay.

For experiment [14], the target named is Human immunodeficiency virus type 1 reverse transcriptase (Human immunodeficiency virus 1, UniProt Q72547, M184V). The experiment can be described thus: Binding affinity to HIV1 LAI reverse transcriptase M184V mutant assessed as ATP-mediated excision of zidovudine-monophosphate terminated DNA/DNA template/primer duplex chain at 100 uM by gel shift mobility assay. In outline:
as §2

For experiment [15], the system named is Human immunodeficiency virus type 1 reverse transcriptase (Human immunodeficiency virus 1), Q72547 [M41L,L210W,T215Y,M184V]. The experiment can be described thus: Binding affinity to 200 nM HIV1 LAI reverse transcriptase M41L/L210W/T215Y/M184V mutant assessed as ATP-mediated excision of zidovudine-monophosphate from chain terminated DNA/DNA template/primer duplex at 100 uM. The method, boiled down:
as §1

In experiment [16] the target is Human immunodeficiency virus type 1 reverse transcriptase (Human immunodeficiency virus 1) (UniProt Q72547). The experiment can be described thus: Binding affinity to wild type HIV1 LAI reverse transcriptase assessed as ATP-mediated excision of zidovudine-monophosphate from chain terminated RNA/DNA template/primer duplex. In outline:
as §3

The nature of experiment [17]: Binding affinity to HIV1 LAI reverse transcriptase M41L/L210W/T215Y/M184V/G333D mutant assessed as ATP-mediated excision of zidovudine-monophosphate terminated DNA/DNA template/primer duplex chain at 100 uM by gel shift mobility assay. Also on record: species or system Human immunodeficiency virus 1. In outline:
as §2

The test system of experiment [18] is Human immunodeficiency virus type 1 reverse transcriptase (Human immunodeficiency virus 1), Q72547 [M41L,L210W,T215Y,M184V]. As to the kind of experiment: Binding affinity to HIV1 LAI reverse transcriptase M41L/L210W/T215Y/M184V mutant assessed as ATP-mediated excision of zidovudine-monophosphate from chain terminated RNA/DNA template/primer duplex. The method, boiled down: as §3

One may read the Kd as the equilibrium constant for the complex coming apart. On to `Cc1cn([C@H]2C[C@H](N=[N+]=[N-])[C@@H](COP(=O)(O)O)O2)c(=O)[nH]c1=O` [AZIDOTHYMIDINE MONOPHOSPHATE], for which the Ratio was determined as 1.1 in [1]; 3.8 in experiment [2]; 5 in experiment [10]; 2.3 in experiment [11]; 1 in experiment [13]. Moreover, the fold change (FC) in experiment [3] and in [4] was 4 in each case. Also, the result in experiment [5], in [7], in [8], in experiment [9], in experiment [15] and in experiment [18] was Active. Moreover, the Kd came out at 19.8 nM in experiment [6], 98.4 nM in experiment [12], 76.9 nM in [14] and 46.2 nM in experiment [17]. Further, the result in experiment [16] was inactive.

The record behind these values is ChEMBL document CHEMBL1153554, “Mechanisms by which the G333D mutation in human immunodeficiency virus type 1 Reverse transcriptase facilitates dual resistance to zidovudine and lamivudine” (Antimicrob Agents Chemother, 2008).
